# Data taken from ChEMBL document CHEMBL1806443, “Novel imidazo[4,5-b]pyridine and triaza-benzo[c]fluorene derivatives: synthesis, antiproliferative activity and DNA binding studies” (Eur J Med Chem, 2011).
# The source made the active and inactive calls. The rule behind the calls is not given here.
# Experiments:
# [1] = tested on: SW-620; experiment: Antiproliferative activity against human SW620 cells after 72 hrs by MTT assay; format: functional, cell-based
# How it was run: (§1)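 Monolayer cells in DMEM with 10% FBS, 2 mM L-glutamine, penicillin and streptomycin at 37 °C, 5% CO2. Seeded at 3000-6000 cells/well by doubling time on day 0. Five 10-fold dilutions (0.01–100 µM) were added and incubated 72 h. MTT read-out, converted to percentage growth. IC50 by linear regression between bracketing concentrations. Quadruplicate points, three independent experiments, ANOVA/Tukey p<0.05.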
# [2] = tested on: MCF7; experiment: Antiproliferative activity against human MCF7 cells after 72 hrs by MTT assay; format: functional, cell-based; how it was run: as §1
# [3] = tested on: HEp-2; experiment: Antiproliferative activity against human Hep2 cells after 72 hrs by MTT assay; format: functional, cell-based; how it was run: as §1
# [4] = tested on: MIA PaCa-2; experiment: Antiproliferative activity against human MIAPaCa2 cells after 72 hrs by MTT assay; format: functional, cell-based; how it was run: as §1
# [5] = tested on: HeLa; experiment: Antiproliferative activity against human HeLa cells after 72 hrs by MTT assay; format: functional, cell-based; how it was run: as §1
# [6] = tested on: WI-38; experiment: Antiproliferative activity against human WI38 cells after 72 hrs by MTT assay; format: cell-based; how it was run: as §1
# [7] = tested on: SK-BR-3; experiment: Antiproliferative activity against human SKBR3 cells after 72 hrs by MTT assay; format: functional, cell-based; how it was run: as §1
# [8] = tested on: SK-BR-3; experiment: Cytostatic activity against human SKBR3 cells at 1 to 10 uM after 72 hrs by MTT assay; format: functional, cell-based
# How it was run: (§2)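 Monolayers in DMEM with 10% FBS, 2 mM L-glutamine, penicillin and streptomycin (37 °C, 5% CO2) were seeded at 3000–6000 cells/well on day 0. Five 10-fold dilutions (0.01–100 µM) were added, followed by 72-h incubation and MTT read-out. Absorbances were converted to percentage growth by the NIH formulae. Each point was run in quadruplicate in three experiments; ANOVA with Tukey test.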
# [9] = tested on: MIA PaCa-2; experiment: Cytostatic activity against human MIAPaCa2 cells at 1 to 10 uM after 72 hrs by MTT assay; format: functional, cell-based; how it was run: as §2
# [10] = tested on: HEp-2; experiment: Cytostatic activity against human Hep2 cells at 1 to 10 uM after 72 hrs by MTT assay; format: functional, cell-based; how it was run: as §2
# [11] = tested on: SW-620; experiment: Cytostatic activity against human SW620 cells at 1 to 10 uM after 72 hrs by MTT assay; format: functional, cell-based; how it was run: as §2
# [12] = tested on: WI-38; experiment: Cytostatic activity against human WI38 cells at 1 to 10 uM after 72 hrs by MTT assay; format: ADME, cell-based; conditions: wi-38, 72 h; how it was run: as §2
# [13] = tested on: HeLa; experiment: Cytostatic activity against human HeLa cells at 1 to 10 uM after 72 hrs by MTT assay; format: functional, cell-based; how it was run: as §2
# [14] = tested on: MCF7; experiment: Cytostatic activity against human MCF7 cells at 1 to 10 uM after 72 hrs by MTT assay; format: functional, cell-based; how it was run: as §2
SMILES,"IC50 ([1]; Homo sapiens, SW-620, 72 h)","IC50 ([2]; Homo sapiens, MCF7, 72 h)","IC50 ([3]; Homo sapiens, HEp-2, 72 h)","IC50 ([4]; Homo sapiens, MIA PaCa-2, 72 h)","IC50 ([5]; Homo sapiens, HeLa, 72 h)","IC50 ([6]; Homo sapiens, WI-38, 72 h)","IC50 ([7]; Homo sapiens, SK-BR-3, 72 h)",Activity [8],Activity [9],Activity [10],Activity [11],Activity [13],Activity [14],also measured
Nc1ccc2c(ccc3nc4ncc(Br)cc4n32)c1 [listing 1 of 2 here],,,,,,,,,,,,,,IC50 ([1]; sw-620): 40.7 µM; IC50 ([2]; mcf7): 67.3 µM; IC50 ([3]; hep-2): 21.6 µM; IC50 ([4]; mia paca-2): 40.3 µM; IC50 ([5]; hela): 37.7 µM; IC50 ([6]; wi-38): 85.1 µM; IC50 ([7]; sk-br-3): 7.56 µM
Clc1cccnc1/C=C/c1nc2ncccc2[nH]1,> 100 µM,> 100 µM,> 100 µM,> 100 µM,> 100 µM,> 100 µM,53.1 µM,,,,,,,
N#Cc1ccc2ccc3nc4ncccc4n3c2c1,> 100 µM,> 100 µM,47.3 µM,> 100 µM,39.5 µM,51.5 µM,67.7 µM,,,,,,,
O=[N+]([O-])c1ccc(Cl)c(/C=C/c2nc3ncc(Br)cc3[nH]2)c1,7.99 µM,8.81 µM,0.91 µM,30.6 µM,3.68 µM,6.48 µM,59.9 µM,Active,Active,Active,Active,Active,Active,Activity [12]: Toxic
c1cnc2ccc3nc4ncccc4n3c2c1,> 100 µM,> 100 µM,> 100 µM,> 100 µM,> 100 µM,> 100 µM,> 100 µM,,,,,,,
Clc1ccccc1/C=C/c1nc2ncccc2[nH]1,50.9 µM,25.6 µM,29.3 µM,59.1 µM,31.6 µM,> 100 µM,5.79 µM,Active,Active,Active,Active,Active,Active,Activity [12]: Toxic
Nc1ccc2c(ccc3nc4ncc(Br)cc4n32)c1 [listing 2 of 2 here],,,,,,,,Active,Active,Active,Active,Active,Active,
O=c1[nH]cc(F)c(=O)[nH]1 [FLUOROURACIL],3.38 µM,42 µM,> 100 µM,11.5 µM,10.3 µM,18.5 µM,38.2 µM,,,,,,,
